From ChEMBL document CHEMBL4680165, “β-Lactams with antiproliferative and antiapoptotic activity in breast and chemoresistant colon cancer cells” (Eur J Med Chem, 2020) come the findings set out here.

One test has as its system MCF7. Kind of test: Antiproliferative activity against human MCF7 cells assessed as reduction in cell viability after 72 hrs by alamar blue assay. The test is classed as functional, cell-based. The following applies: MCF7, 72 h. In short, it runs like this:
(§1)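 Cells seeded at 5 x 10^3/well (MCF-7) or 1 x 10^4/well (HT-29, HEK-293T) and treated after 24 h with serial dilutions (0.001-100 µM) in 1% v/v ethanol vehicle. Alamar Blue 10% v/v added at 72 h, then 3-5 h at 37 °C in the dark; fluorescence ex 530/em 590 nm. Viability relative to vehicle; IC50 from dose-response curves; mean of three experiments in triplicate.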

Test [1] has as its system HT-29. Kind of test: Antiproliferative activity against human HT-29 cells assessed as reduction in cell viability after 72 hrs by alamar blue assay. Type of test: functional, cell-based. Conditions: HT-29, 72 h. In short, it runs like this: as §1
Test [2] can be described thus: Selectivity index, ratio of IC50 for human MCF7 cells to IC50 for human HT-29 cells assessed as reduction in cell viability after 72 hrs by alamar blue assay. Type of test: functional.
The species entered for another test is Bos taurus. Kind of test: Inhibition of bovine brain tubulin polymerization at 10 uM measured at 30 sec interval for 30 mins in presence of GTP by turbidimetry-based spectrophotometric method.
Test [3] relates to HT-29. The test is described as follows: Antiangiogenic activity in human HT29 cells assessed as reduction in IL-1alpha secretion at 5 uM after 24 hrs by ELISA. The test is classed as functional, cell-based. In short, it runs like this: (§2)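 HT-29 cells at 5 x 10^4 per well, cultured 24 h and then exposed to 5 µM compound. Conditioned medium collected on ice and stored at -80 °C. Cytokines and angiogenic, vascular-injury and chemokine factors measured by multiplex panels with overnight supernatant incubation (Angiogenesis Panel 1 and Vascular Injury Panel 2 same day). Medium undiluted except 1:4 for Vascular Injury Panel 2. Secretion normalised to lysate protein by BCA.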

For test [4], the system named is HT-29. The test is described as follows: Antiangiogenic activity in human HT29 cells assessed as reduction in IL-1beta secretion at 5 uM after 24 hrs by ELISA. Type of test: functional, cell-based. In short, it runs like this:
as §2
On the technique in general: An ELISA detects its analyte on a solid surface through an enzyme-linked reagent.

Test [5] concerns HT-29. The test is described as follows: Antiangiogenic activity in human HT29 cells assessed as reduction in VEGF secretion at 5 uM after 24 hrs by ELISA. The test is classed as functional, cell-based. In short, it runs like this: as §2
Test [6] relates to HT-29. Kind of test: Antiangiogenic activity in human HT-29 cells assessed as increase in IL-1RA secretion at 5 uM after 24 hrs by ELISA. The test is classed as functional, cell-based. In outline:
as §2

In test [7] the test system is HT-29. Kind of test: Potency index, ratio of CA-4 IC50 to test compound IC50 for human HT-29 cells. Type of test: functional.

The pIC50 is −log10 of the IC50, conventionally taken in molar units.

Each structure is given as a SMILES string. pIC50: −log10 of the molar value. Calls of active or inactive are those of the source. The calls are words filed in the database; no cut-off is given here.

With `COc1ccc([C@H]2[C@H](O)C(=O)N2c2cc(OC)c(OC)c(OC)c2)cc1C`, the pIC50 in the test on MCF7 was 8.30; in the test with HT-29 [1], 8.15. Also, the “Ratio IC50” value in test [2] amounted to 0.71; in the test with HT-29 [7] it was 600. Further, in the test listed under Bos taurus, the inhibition result was “Active”. For the same compound, the outcome in the test with HT-29 [3], with HT-29 [4] and with HT-29 [5] was inactive. Besides, in the test on HT-29 [6], the result was Active.
